Data from ChEMBL document CHEMBL2401654, “Synthesis, characterization, and biological assessment of the four stereoisomers of the H(3) receptor antagonist 5-fluoro-2-methyl-N-[2-methyl-4-(2-methyl[1,3']bipyrrolidinyl-1'-yl)phenyl]benzamide” (Bioorg Med Chem Lett, 2013).

Tests used:
[1] = Genotoxicity in micronucleus (unknown origin)
Salmonella typhimurium = assay: Mutagenic activity in Salmonella typhimurium by Ames test; assay type: toxicity, organism-based; details: salmonella enterica subsp. enterica serovar typhimurium
hERG (KCNH2) [2] = target: T1, hERG (KCNH2) (Homo sapiens, UniProt Q12809); assay: Inhibition of human ERG transfected in CHO cells at 10 uM by patch clamp assay relative to control; assay type: cell-based; details: CHO cells transfected with human ERG
T1 sequence (Q12809 whole entry): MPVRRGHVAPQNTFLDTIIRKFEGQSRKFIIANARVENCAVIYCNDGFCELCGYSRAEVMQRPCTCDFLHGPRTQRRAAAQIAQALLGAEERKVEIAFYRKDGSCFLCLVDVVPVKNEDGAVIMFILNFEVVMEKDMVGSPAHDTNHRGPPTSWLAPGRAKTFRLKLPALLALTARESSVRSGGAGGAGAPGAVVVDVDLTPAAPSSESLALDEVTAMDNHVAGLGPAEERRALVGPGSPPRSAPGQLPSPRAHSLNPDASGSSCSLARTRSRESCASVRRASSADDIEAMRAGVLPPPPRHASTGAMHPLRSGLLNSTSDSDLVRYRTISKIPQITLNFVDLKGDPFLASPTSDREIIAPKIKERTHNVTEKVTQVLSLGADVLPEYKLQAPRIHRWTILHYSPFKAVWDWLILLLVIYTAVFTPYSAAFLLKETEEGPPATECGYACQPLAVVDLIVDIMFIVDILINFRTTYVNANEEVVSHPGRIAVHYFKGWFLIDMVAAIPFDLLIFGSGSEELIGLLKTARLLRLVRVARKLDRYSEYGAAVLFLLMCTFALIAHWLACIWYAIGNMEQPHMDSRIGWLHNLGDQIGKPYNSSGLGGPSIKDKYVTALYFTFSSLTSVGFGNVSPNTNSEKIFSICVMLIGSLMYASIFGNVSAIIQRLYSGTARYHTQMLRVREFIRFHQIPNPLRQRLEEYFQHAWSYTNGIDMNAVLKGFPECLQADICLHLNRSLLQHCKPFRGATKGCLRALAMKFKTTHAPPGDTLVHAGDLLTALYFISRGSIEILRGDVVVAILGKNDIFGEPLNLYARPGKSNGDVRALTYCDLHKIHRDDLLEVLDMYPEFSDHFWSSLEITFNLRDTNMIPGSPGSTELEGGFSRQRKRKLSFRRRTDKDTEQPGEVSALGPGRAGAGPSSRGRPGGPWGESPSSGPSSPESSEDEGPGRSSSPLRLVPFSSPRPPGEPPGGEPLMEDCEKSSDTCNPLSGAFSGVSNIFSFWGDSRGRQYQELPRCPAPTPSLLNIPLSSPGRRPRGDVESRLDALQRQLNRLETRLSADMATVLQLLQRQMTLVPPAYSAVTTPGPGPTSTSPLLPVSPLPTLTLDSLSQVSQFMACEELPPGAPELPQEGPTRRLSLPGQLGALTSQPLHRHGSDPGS
Summary of the method: (§1)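 Whole-cell patch clamp on CHO cells stably transfected with the human ERG gene.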

hERG (KCNH2) [3] = target: T1, hERG (KCNH2); assay: Inhibition of human ERG transfected in CHO cells at 1 uM by patch clamp assay relative to control; assay type: cell-based; details: CHO cells transfected with human ERG; summary of the method: as §1
Cytochrome P450 3A4 = Cytochrome P450 3A4 (Homo sapiens, UniProt P08684); assay: Inhibition of CYP3A4 (unknown origin); assay type: ADME
Chain of Cytochrome P450 3A4 (P08684 whole entry): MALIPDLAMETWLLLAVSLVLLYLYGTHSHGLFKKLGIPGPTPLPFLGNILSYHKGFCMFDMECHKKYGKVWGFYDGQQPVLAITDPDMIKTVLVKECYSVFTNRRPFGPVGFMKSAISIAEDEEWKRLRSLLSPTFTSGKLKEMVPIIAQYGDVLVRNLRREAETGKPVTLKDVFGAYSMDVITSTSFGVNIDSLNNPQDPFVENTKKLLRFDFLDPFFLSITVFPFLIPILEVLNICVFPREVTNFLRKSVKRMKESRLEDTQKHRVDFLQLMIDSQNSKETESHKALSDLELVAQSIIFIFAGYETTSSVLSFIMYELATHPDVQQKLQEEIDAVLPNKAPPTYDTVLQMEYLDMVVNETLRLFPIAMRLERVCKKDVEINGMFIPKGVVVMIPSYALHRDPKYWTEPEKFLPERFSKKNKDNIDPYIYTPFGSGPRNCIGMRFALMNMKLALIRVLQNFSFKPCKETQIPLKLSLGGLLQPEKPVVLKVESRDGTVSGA

Cytochrome P450 2C19 = Cytochrome P450 2C19 (Homo sapiens, UniProt P33261); assay: Inhibition of CYP2C19 (unknown origin); assay type: ADME
Chain of Cytochrome P450 2C19 (P33261 whole entry): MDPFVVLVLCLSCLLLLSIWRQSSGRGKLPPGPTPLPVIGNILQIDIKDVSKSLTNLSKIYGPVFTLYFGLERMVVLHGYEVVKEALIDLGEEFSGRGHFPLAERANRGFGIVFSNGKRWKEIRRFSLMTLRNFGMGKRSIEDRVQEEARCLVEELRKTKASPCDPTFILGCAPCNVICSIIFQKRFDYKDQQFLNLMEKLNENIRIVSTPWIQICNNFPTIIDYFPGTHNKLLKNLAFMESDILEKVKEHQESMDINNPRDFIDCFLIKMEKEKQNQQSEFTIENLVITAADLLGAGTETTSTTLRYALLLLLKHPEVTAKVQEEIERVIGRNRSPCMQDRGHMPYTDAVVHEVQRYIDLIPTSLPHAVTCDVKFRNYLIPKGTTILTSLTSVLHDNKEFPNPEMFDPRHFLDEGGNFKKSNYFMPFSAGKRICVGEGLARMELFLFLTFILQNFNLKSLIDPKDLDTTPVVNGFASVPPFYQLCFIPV

Cytochrome P450 2D6 = Cytochrome P450 2D6 (Homo sapiens, UniProt P10635); assay: Inhibition of CYP2D6 (unknown origin); assay type: ADME
Chain of Cytochrome P450 2D6 (P10635 whole entry): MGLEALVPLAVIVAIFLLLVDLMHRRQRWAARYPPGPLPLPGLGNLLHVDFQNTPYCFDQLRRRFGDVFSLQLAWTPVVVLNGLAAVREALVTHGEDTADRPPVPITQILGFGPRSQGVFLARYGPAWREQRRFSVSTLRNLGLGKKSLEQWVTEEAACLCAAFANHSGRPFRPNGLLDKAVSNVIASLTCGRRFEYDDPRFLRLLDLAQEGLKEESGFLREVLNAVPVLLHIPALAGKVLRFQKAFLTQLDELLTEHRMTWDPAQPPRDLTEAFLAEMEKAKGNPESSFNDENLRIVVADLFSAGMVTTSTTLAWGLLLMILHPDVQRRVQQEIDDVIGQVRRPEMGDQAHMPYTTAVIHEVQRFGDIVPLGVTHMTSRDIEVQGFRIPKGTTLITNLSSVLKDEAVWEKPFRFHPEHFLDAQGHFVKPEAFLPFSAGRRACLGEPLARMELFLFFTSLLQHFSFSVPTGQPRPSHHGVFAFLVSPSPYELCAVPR

Cytochrome P450 2C9 = Cytochrome P450 2C9 (Homo sapiens, UniProt P11712); assay: Inhibition of CYP2C9 (unknown origin); assay type: ADME
Chain of Cytochrome P450 2C9 (P11712 whole entry): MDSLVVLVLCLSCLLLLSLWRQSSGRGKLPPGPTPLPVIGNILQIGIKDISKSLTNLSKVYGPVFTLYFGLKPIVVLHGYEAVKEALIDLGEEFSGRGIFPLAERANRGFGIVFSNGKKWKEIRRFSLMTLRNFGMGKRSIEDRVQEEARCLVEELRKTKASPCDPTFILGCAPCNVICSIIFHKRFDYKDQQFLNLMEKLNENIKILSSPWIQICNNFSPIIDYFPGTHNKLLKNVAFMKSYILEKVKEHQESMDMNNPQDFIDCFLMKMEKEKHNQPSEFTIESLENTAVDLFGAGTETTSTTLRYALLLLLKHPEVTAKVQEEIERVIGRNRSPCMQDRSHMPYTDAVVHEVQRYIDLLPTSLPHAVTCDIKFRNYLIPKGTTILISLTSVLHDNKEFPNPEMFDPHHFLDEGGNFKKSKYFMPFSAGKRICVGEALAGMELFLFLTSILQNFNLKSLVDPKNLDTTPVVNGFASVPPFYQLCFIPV

Cytochrome P450 2B6 = target: T2, Cytochrome P450 2B6 (Homo sapiens, UniProt P20813); assay: Inhibition of CYP2B6 (unknown origin); assay type: ADME
T2 sequence (P20813 whole entry): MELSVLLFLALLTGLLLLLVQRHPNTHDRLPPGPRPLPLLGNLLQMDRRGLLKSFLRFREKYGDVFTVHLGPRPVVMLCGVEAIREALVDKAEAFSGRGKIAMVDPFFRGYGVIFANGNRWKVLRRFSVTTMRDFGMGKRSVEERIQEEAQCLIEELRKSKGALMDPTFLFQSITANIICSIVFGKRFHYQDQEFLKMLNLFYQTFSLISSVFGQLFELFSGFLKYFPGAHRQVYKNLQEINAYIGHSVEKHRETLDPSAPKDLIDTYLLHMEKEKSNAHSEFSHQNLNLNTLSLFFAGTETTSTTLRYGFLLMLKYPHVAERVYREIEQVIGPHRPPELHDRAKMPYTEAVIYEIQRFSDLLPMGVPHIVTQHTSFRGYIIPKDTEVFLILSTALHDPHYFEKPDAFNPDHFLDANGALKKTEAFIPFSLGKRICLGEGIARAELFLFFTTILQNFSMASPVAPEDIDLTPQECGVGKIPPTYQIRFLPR

Cytochrome P450 1A2 = target: T3, Cytochrome P450 1A2 (Homo sapiens, UniProt P05177); assay: Inhibition of CYP1A2 (unknown origin); assay type: ADME
T3 sequence (P05177 whole entry): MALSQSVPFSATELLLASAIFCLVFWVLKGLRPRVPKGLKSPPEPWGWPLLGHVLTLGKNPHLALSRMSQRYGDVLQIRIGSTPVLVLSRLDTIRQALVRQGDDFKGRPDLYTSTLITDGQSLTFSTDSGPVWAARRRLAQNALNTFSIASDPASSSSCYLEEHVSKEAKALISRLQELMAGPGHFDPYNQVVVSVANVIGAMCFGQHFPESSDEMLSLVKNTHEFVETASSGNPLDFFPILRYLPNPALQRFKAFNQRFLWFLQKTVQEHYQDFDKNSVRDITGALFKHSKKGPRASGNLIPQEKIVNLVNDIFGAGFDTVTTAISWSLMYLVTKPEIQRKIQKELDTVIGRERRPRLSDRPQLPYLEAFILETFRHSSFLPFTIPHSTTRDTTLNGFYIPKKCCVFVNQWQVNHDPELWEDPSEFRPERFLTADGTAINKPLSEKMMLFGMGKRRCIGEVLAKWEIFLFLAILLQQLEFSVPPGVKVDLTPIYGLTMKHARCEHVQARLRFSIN

[4] = Drug metabolism in rat liver microsomes at 5 uM after 20 mins; assay type: ADME, Microsome; details: read-out: Drug metabolism
Summary of the method: (§2)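 Substrate at 5 µM incubated at 37 °C for 20 min with in-house liver microsome preparations (human, mouse or rat). Reported as the percentage of parent compound metabolized.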

[5] = Drug metabolism in human liver microsomes at 5 uM after 20 mins; assay type: ADME, Microsome; details: read-out: Drug metabolism; summary of the method: as §2
[6] = Drug metabolism in mouse liver microsomes at 5 uM after 20 mins; assay type: ADME, Microsome; details: read-out: Drug metabolism; summary of the method: as §2
Histamine H3 receptor [7] = target: Histamine H3 receptor (Rattus norvegicus, UniProt Q9QYN8); assay: Displacement of [3H]N-alpha-methylhistamine from recombinant rat histamine H3 receptor transfected in CHO cell membranes after 1 hr by scintillation counting analysis; design: species or system Membrane
Chain of Histamine H3 receptor (Rattus norvegicus, UniProt Q9QYN8) (Q9QYN8 whole entry): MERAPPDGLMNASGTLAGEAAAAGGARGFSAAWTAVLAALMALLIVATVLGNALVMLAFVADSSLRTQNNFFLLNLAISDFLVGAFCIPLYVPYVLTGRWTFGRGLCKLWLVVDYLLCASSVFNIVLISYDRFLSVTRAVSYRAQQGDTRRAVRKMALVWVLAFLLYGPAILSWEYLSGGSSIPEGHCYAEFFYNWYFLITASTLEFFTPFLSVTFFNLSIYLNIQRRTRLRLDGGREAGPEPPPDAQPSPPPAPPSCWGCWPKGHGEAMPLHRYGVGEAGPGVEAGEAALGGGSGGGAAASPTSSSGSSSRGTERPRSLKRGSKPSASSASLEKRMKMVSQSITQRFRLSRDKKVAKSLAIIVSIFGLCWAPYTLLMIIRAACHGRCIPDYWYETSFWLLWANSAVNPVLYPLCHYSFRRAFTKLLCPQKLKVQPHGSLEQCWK
Summary of the method: (§3)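 Radioligand displacement of [3H]N-α-methylhistamine using membranes from CHO cells stably transfected with recombinant human or rat H3 receptor. Ki is presented as a range of multiple experiments (n ≥ 3).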

Histamine H3 receptor [8] = target: Histamine H3 receptor (Homo sapiens, UniProt Q9Y5N1); assay: Displacement of [3H]N-alpha-methylhistamine from recombinant human histamine H3 receptor transfected in CHO cell membranes after 1 hr by scintillation counting analysis; summary of the method: as §3
Chain of Histamine H3 receptor (Homo sapiens, UniProt Q9Y5N1) (Q9Y5N1 whole entry): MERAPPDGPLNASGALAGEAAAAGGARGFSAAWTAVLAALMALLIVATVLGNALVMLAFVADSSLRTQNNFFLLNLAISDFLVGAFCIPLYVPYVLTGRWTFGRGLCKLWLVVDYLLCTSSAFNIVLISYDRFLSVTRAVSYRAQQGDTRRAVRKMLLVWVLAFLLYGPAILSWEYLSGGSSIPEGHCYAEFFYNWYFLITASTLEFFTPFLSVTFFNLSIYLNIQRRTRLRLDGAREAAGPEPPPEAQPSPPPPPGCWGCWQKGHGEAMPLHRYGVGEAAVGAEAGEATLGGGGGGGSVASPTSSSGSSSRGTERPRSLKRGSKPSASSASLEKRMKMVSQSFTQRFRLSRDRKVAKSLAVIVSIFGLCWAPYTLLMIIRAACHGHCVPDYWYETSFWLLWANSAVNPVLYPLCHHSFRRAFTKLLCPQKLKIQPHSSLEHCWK

- IC50 (Cytochrome P450 3A4): > 30 µM
- IC50 (Cytochrome P450 2C19): > 30 µM
- IC50 (Cytochrome P450 2D6): > 30 µM
- IC50 (Cytochrome P450 2C9): > 30 µM
- IC50 (Cytochrome P450 2B6): > 30 µM
- IC50 (Cytochrome P450 1A2): > 30 µM
- metabolised at 20 min, 5 µM [4]: 27%
- metabolised at 20 min, 5 µM [5]: 8%
- metabolised at 20 min, 5 µM [6]: 17%
- Ki (Histamine H3 receptor [7]): 0.0737 µM
- Ki (Histamine H3 receptor [8]): 0.3 µM
SMILES: Cc1cc(N2CC[C@@H](N3CCC[C@H]3C)C2)ccc1NC(=O)c1cc(F)ccc1C
- Activity [1]: Non-toxic
- Activity (Salmonella typhimurium): Non-toxic
- inhibition at 10 µM (hERG (KCNH2) [2]): 77.5%
- inhibition at 1 µM (hERG (KCNH2) [3]): 33.7%
